In brackets after ≈: the same amount, converted by molar mass.
Tests used:
[1] = tested on: S. aureus biofilms (MSSA and two MRSA strains); assay: MBEC, summarised over the S. aureus strains; format: cell-based, Staphylococcus aureus; details: TSB; range as stated in text (Table 1, Table SI-1)
MRSA USA400 MW2 biofilms = assay: Confocal microscopy of biofilms, SYTO 9/PI live/dead staining; format: cell-based, Staphylococcus aureus; details: 80 μM, 5 h treatment in TSB, 48 h biofilms, SYTO 9/PI fluorescence
Method in brief: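 USA400 MW2 grown in TSB with shaking at 37 °C to stationary phase, then adjusted in TSB to 1 × 10^7 CFU/mL. Eight-well chambered coverglass coated with 50 μg/mL fibronectin for 30 min at room temperature and PBS-washed twice. Biofilms grown statically, humidified, 37 °C, 48 h, then PBS-washed twice. Stained with SYTO 9 (all cells) and PI (dead cells) in TSB; 10× compound solution added.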

MRSA (USA300 LAC) = assay: Minimum inhibitory concentration, broth microdilution; format: cell-based; details: Staphylococcus aureus
MRSA USA300 LAC biofilms = assay: Murine skin wound excisional biofilm model; format: in vivo, C57BL/6 mice; details: topical 0.05%, 5 h; not statistically significant
S. aureus strain 29213 = assay: Resistance evolution experiment; format: cell-based, Staphylococcus aureus; details: 14 day period, strain 29213, daily passage from 1/2 MIC well
Method in brief: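 An MIC assay on strain 29213 was repeated daily for 14 days, each incubated 24 h at 37 °C. Colonies from TSA were suspended in PBS to OD600 0.1 and diluted 1:100 in Mueller–Hinton broth. Inoculum was added to 2-fold serial dilutions of test compound in MHB. MIC was the lowest concentration with no growth by OD600.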

MSSA (29213) = assay: Minimum inhibitory concentration, broth microdilution; format: cell-based; details: Staphylococcus aureus
MRSA (USA400 MW2) = assay: as above; format: cell-based; details: Staphylococcus aureus

Row | Compound | MBEC range over the S. aureus strains [1] [µM] | viable biofilm bacteria (MRSA USA400 MW2 biofilms) [%] | MIC (MRSA (USA300 LAC)) [µM] | fold reduction in median CFU/wound compared to untreated mice (MRSA USA300 LAC biofilms) [fold] | fold increase in MIC over serial passage (S. aureus strain 29213) [fold] | MIC (MSSA (29213)) [µM] | MIC (MRSA (USA400 MW2)) [µM]
1 | CN[C@H](CC(C)C)C(=O)N[C@H]1C(=O)N[C@@H](CC(N)=O)C(=O)N[C@H]2C(=O)N[C@H]3C(=O)N[C@H](C(=O)N[C@H](C(=O)O)c4cc(O)cc(O)c4-c4cc3ccc4O)[C@H](O[C@H]3C[C@](C)(N)[C@@H](O)[C@H](C)O3)c3ccc(c(Cl)c3)Oc3cc2cc(c3O[C@@H]2O[C@H](CO)[C@@H](O)[C@H](O)[C@H]2O[C@H]2C[C@](C)(NCc3ccc(-c4ccc(Cl)cc4)cc3)[C@@H](O)[C@H](C)O2)Oc2ccc(cc2Cl)[C@H]1O [Oritavancin] | 12 to 32 | – | – | – | – | – | –
2 | CN[C@H](CC(C)C)C(=O)N[C@H]1C(=O)N[C@@H](CC(N)=O)C(=O)N[C@H]2C(=O)N[C@H]3C(=O)N[C@H](C(=O)N[C@H](C(=O)O)c4cc(O)cc(O)c4-c4cc3ccc4O)[C@H](O)c3ccc(c(Cl)c3)Oc3cc2cc(c3O[C@@H]2O[C@H](CO)[C@@H](O)[C@H](O)[C@H]2O[C@H]2C[C@](C)(N)[C@H](O)[C@H](C)O2)Oc2ccc(cc2Cl)[C@H]1O [V, vancomycin] | – | 65 | 0.5 (≈ 0.725 µg/mL) | 6 | 4 | 0.5 (≈ 0.725 µg/mL) | 0.5 (≈ 0.725 µg/mL)
3 | CN[C@H]1C(=O)N[C@@H]2Cc3ccc(cc3)Oc3cc4cc(c3O[C@@H]3O[C@H](C(=O)O)[C@@H](O)[C@H](O)[C@H]3NC(=O)CCCCCCCCC(C)C)Oc3ccc(cc3Cl)[C@@H](O)[C@@H]3NC(=O)[C@H](NC(=O)[C@@H]4NC(=O)[C@@H](NC2=O)c2cc(cc(O)c2Cl)Oc2cc1ccc2O)c1ccc(O)c(c1)-c1c(O[C@H]2O[C@H](CO)[C@@H](O)[C@H](O)[C@@H]2O)cc(O)cc1[C@@H](C(=O)NCCCN(C)C)NC3=O [dalbavancin] | 8 to 20 | – | – | – | – | – | –
